In ChEMBL document CHEMBL2385076, “Discovery of 2-((1H-benzo[d]imidazol-1-yl)methyl)-4H-pyrido[1,2-a]pyrimidin-4-ones as novel PKM2 activators” (Bioorg Med Chem Lett, 2013):
In brackets after ≈: the same amount, converted by molar mass. Activity calls are given as the source filed them. The calls are words filed in the database; no cut-off is given here.

How the values were obtained:
[1] = Kinetic solubility of the compound at pH 7.4; assay type: physicochemical; conditions: buffer, read-out: Kinetic_solubility
[2] = Passive permeability from apical to basolateral side of dog RRCK cells; assay type: ADME, cell-based, Canis lupus familiaris, MDCKII-LE; conditions: MDCK, read-out: permeability
[3] = Intrinsic clearance in human liver microsomes; assay type: ADME, Microsome; conditions: read-out: CLH
[4] = target: T1, Pyruvate kinase PKM (Homo sapiens, UniProt P14618); experiment: Activation of human PKM2 assessed as production of ATP at infinite concentration after 10 mins by lactate dehydrogenase-coupled enzyme assay relative to FBP
How it was run: (§1)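 Coupled to lactate dehydrogenase, NADH loss read as the drop in absorbance at 340 nm. Reaction: 2nM human PKM2 (cleaved N-term his, 1-531), 2 mM PEP, 0.35 mM NADH, 4 units/mL LDH in 50 mM Tris pH 7.5 with KCl and 5 mM MgCl2. Compound preincubated 10 minutes at 32 °C, then 0.5mM ADP starts the reaction. Duplicates; 10-point curves; asymptote max = % activation at infinite concentration.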
Target sequence in this assay (P14618 2-531 limits assumed): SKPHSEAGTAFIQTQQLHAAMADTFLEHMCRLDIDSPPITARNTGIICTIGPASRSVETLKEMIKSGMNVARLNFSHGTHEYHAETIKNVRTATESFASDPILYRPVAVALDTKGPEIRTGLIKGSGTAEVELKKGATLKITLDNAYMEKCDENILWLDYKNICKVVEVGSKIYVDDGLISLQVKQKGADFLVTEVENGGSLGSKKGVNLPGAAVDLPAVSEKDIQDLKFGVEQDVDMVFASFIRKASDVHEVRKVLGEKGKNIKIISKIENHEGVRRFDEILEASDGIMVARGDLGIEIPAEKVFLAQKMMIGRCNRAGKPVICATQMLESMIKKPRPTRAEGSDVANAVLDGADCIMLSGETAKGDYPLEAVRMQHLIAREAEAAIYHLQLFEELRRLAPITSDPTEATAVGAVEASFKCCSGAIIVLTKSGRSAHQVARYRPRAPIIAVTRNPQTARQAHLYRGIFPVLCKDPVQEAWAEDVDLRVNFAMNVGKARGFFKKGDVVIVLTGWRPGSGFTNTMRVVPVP

[5] = target: T1, Pyruvate kinase PKM; experiment: Activation of human PKM2 assessed as production of ATP at 10 uM after 10 mins by lactate dehydrogenase-coupled enzyme assay; how it was run: as §1
Target sequence in this assay (P14618 2-531 limits assumed): as above

[6] = target: T1, Pyruvate kinase PKM; experiment: Activation of human PKM2 assessed as production of ATP at 10 uM after 10 mins by high-throughput screening assay relative to control
How it was run: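 High-throughput screen in which PKM2 activity was read as ATP production by luminescence, reported as % activation at 10 µM.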
Target sequence in this assay (P14618 2-531 limits assumed): as above

[7] = system: HT-29; experiment: Antiproliferative activity against human HT-29 cells at 10 uM after 5 days; assay type: functional; conditions: HT-29, 120 h
How it was run: (§2)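 Cells plated in Optimem-GlutaMax medium and cultured overnight before exposure to 10 µM compound. Viability measured with CytoTox-Glo after 5 days of treatment.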

[8] = system: JHH2; experiment: Antiproliferative activity against human JHH2 cells at 10 uM after 5 days; assay type: functional, cell-based; how it was run: as §2
[9] = system: SNU-182; experiment: Antiproliferative activity against human SNU182 cells at 10 uM after 5 days; assay type: functional, cell-based; how it was run: as §2
[10] = system: SNU-449; experiment: Antiproliferative activity against human SNU449 cells at 10 uM after 5 days; assay type: functional, cell-based; how it was run: as §2
[11] = target: T1, Pyruvate kinase PKM; experiment: Activation of PKM2 in human Snu182 cells assessed as extracellular acidification rate at 10 uM after 18 hrs; assay type: cell-based
How it was run: (§3)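 Snu182 cells seeded at 12k/well in RPMI with 10% FBS and 2 mM glutamine, cultured overnight, then given 10 µM compound for 18 h at 37°C, 5% CO2. Medium switched to XF DMEM with 5 mM glucose plus 10 µM compound; OCR and ECAR measured on a Seahorse XF96 analyzer.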
Target sequence in this assay (P14618 2-531 limits assumed): as above

[12] = target: T1, Pyruvate kinase PKM; experiment: Activation of PKM2 in human Snu182 cells assessed as oxygen consumption rate at 10 uM after 18 hrs; assay type: cell-based; how it was run: as §3
Target sequence in this assay (P14618 2-531 limits assumed): as above

[13] = target: T1, Pyruvate kinase PKM; experiment: Activation of PKM2 in human Huh7 cells assessed as formation of enzyme tetramers; assay type: cell-based; conditions: Huh-7
Target sequence in this assay (P14618 2-531 limits assumed): as above

[14] = target: T1, Pyruvate kinase PKM; experiment: Activation of PKM2 in human Huh7 cells assessed as production of pyruvate and ATP by fluorescence assay; assay type: cell-based, Huh-7
How it was run: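 Huh7 hepatocellular carcinoma cells were treated with compound and lysed, and the lysate was given PEP and ADP. The pyruvate formed was oxidized by pyruvate oxidase, and the fluorescence, proportional to pyruvate, was read as cellular pyruvate kinase activity.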
Target sequence in this assay (P14618 whole entry): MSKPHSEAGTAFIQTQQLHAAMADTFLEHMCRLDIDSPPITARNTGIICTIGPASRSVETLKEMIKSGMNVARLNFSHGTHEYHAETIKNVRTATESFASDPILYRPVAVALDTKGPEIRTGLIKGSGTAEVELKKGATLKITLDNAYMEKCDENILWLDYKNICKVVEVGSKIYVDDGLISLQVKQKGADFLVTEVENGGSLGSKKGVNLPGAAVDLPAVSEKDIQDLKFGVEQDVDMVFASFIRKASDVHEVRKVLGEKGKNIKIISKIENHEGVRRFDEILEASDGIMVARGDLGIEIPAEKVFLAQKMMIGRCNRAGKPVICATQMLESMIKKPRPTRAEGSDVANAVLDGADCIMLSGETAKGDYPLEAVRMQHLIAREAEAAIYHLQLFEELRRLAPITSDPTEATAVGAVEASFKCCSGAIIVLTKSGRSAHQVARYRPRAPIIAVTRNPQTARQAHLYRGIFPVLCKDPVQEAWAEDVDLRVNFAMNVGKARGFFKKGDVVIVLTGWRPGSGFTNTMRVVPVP

[15] = system: HuH-1 (human); experiment: Antiproliferative activity against human HuH1 cells at 10 uM after 5 days

Row | solubility kinetic [1] [µM] | Papp A→B [2] [×10⁻⁶ cm/s] | microsomal CLint [3] [µL/min/mg] | max activation [4] [%] | SMILES | also measured
1 | 529 (≈ 154 µg/mL) | 24.2 | 17.8 | 172 | Cc1cccn2c(=O)cc(Cn3cnc4ccccc43)nc12 | 
2 |  |  |  |  | Cc1ccc2nc(Cn3c(C)nc4ccccc43)cc(=O)n2c1 | max activation [5]: 73%
3 |  |  |  | 148 | Cc1ccc2nc(Cn3c(Cc4ccccc4)nc4ccccc43)cc(=O)n2c1 | Activity [6]: 155%
4 |  | 11.5 | 8 | 167 | O=c1cc(Cn2cnc3ccccc32)nc2scc(-c3ccccc3)n12 | 
5 |  | 17.6 | 8 | 140 | CCc1nn2c(=O)cc(Cn3cnc4ccccc43)nc2s1 | 
6 | 141 (≈ 43.8 µg/mL) | 22.9 | 12.5 | 160 | Cc1sc2nc(Cn3cnc4ccccc43)cc(=O)n2c1C | 
7 | 117 (≈ 34.7 µg/mL) | 23.4 | 8 | 136 | Cc1csc2nc(Cn3cnc4ccccc43)cc(=O)n12 | 
8 |  | 16.2 | 184 | 135 | CCc1ccc(C)n2c(=O)cc(Cn3cnc4ccccc43)nc12 | 
9 |  | 14.3 | 8 | 189 | Cc1cn2c(=O)cc(Cn3cnc4ccccc43)nc2s1 | 
10 | 580 (≈ 178 µg/mL) | 25.8 | < 8 | 123 | COc1ccc2nc(Cn3cnc4ccccc43)cc(=O)n2c1 | 
11 | 586 (≈ 170 µg/mL) | 21.3 | 13.3 | 161 | Cc1ccn2c(=O)cc(Cn3cnc4ccccc43)nc2c1 | 
12 |  |  |  | 149 | Cc1ccc2nc(Cn3cnc4ccccc43)cc(=O)n2c1 | 
13 | 8.6 (≈ 3.17 µg/mL) | 8.8 | 22.4 | 108 | COc1cccc(NS(=O)(=O)c2cc3c(cc2Cl)NC(=O)CO3)c1 | inhibition at 10 µM [7]: 26.8%; Activity [8]: inactive; Activity [9]: inactive; Activity [10]: inactive; Activity [11]: 91.4%; Activity [12]: 85.7%; Activity [13]: Active; EC50 [14]: 22 nM; Activity [15]: inactive
14 |  |  |  | 161 | O=c1cc(Cn2cnc3ccccc32)nc2ccccn12 | 
15 | 569 (≈ 161 µg/mL) | 17.3 | 8 | 162 | O=c1cc(Cn2cnc3ccccc32)nc2sccn12 | 
16 | 558 (≈ 173 µg/mL) | 22.2 | < 8 | 156 | O=c1cc(Cn2cnc3ccccc32)nc2ccc(Cl)cn12 | 
